Screening results as filed in PubChem.
TAAR1 antag = human TAAR1 antagonists, primary screen, Fluo-8 calcium fluorescence, CHO RD-HGA16 cells; Trace amine-associated receptor 1 (Homo sapiens), Q96RJ0; antagonist; inhibition, % at 3 µM; 1.5% of 360,000 active;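 active = inhibition above a per-plate cutoff, the mean inhibition of test compounds on that plate plus 3 SD, cut at about 49% in these data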;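 note: 0% = DMSO plus EC80 beta-PEA response and 100% = DMSO alone without agonist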
Target sequence (Q96RJ0 whole entry, looked up): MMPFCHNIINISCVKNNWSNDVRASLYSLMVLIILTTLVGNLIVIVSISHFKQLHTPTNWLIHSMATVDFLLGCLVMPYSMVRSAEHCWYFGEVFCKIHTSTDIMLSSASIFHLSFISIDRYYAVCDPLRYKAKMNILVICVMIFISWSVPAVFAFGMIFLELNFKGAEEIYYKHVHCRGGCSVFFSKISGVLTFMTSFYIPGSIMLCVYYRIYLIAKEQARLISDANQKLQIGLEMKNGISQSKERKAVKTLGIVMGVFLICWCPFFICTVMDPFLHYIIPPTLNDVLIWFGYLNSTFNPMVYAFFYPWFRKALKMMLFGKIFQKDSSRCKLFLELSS
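test system = CHO RD-HGA16 cells bearing hTAAR1 | replication = singlicate | controls = DMSO-only wells and EC80 β-PEA-stimulated wells | reagent = EC80 β-phenethylamine stimulus | read-out basis = percent inhibition of PEA-evoked calcium signal, max/basal emission ratio | schedule = seeding 17-24 h prior, 75-min 37 °C, 30-min RT dye loading | signal = kinetic Fluo-8 calcium fluorescence measurement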
OX1R antag-1 = OX1R (HCRTR1) antagonists, primary screen, fluorescence, CHO/OX1R cells, Fluo-8 calcium, orexin A; Orexin/Hypocretin receptor type 1 (Homo sapiens), O43613; Fluo-8 calcium fluorescence; inhibition, % at 5 µM; 0.43% of 330,000 active; AID 434989, 2010;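 active = inhibition above its plate's threshold, mean inhibition of all tested compounds on the plate plus 3 SD, cut at about 37% in these data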;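 note: 0% = orexin A challenge wells and 100% = SB-334867-A antagonist wells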
OX1R antag-2 = antagonists of human orexin 1 receptor (OX1R). OX1R-expressing cells, FRET antagonist read-out. inhibition, % at 6.6 µM. 1.8% of 330,000 active. AID 485270, 2010; in the data active = inhibition mostly above about 38%, no sharp cut-off; inactive = mostly below about 40%;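 note: 0% = agonist challenge alone and 100% = reference antagonist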
CHO parental Ca = ATP-evoked calcium signal inhibitors, parental CHO, primary screen, counter-screen for OX1R antagonist project, cell-based, fluorescence, Fluo-8 calcium dye | parental CHO-K1, ATP-induced calcium, Fluo-8 fluorescence | inhibition, % at 5.6 µM | AID 463079, 2010 | 0.63% of 330,000 active;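 active = inhibition above that plate's mean sample inhibition plus 3 SD, cut at about 26% in these data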;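 note: 0% = ATP-challenged DMSO wells and 100% = DMSO wells without ATP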
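Measured by: calcium-sensitive Fluo-8 fluorescence / Test system: CHO parental line / Controls: ATP-challenged DMSO wells low, unchallenged DMSO wells high / Measure: % inhibition / Compound: single nominal dose of 5.6 µM per compound / Replicates: single well per compound, no replicates / Reagent: ATP as calcium-mobilizing challenge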
TAAR1 agonist = human TAAR1 agonists, primary screen, Fluo-8 calcium fluorescence, CHO RD-HGA16 cells. activation, % at 3 µM. vehicle wells 0%, saturating PEA agonist 100%. 0.99% of 360,000 active;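 active = activation above the mean activation of all test compounds in the run plus 3 SD, cut at about 38% in these data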
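test system = CHO RD-HGA16 cells carrying human TAAR1 plus Gα16 | schedule = 17-24 h seeding, 75 min 37 °C dye, 30 min RT | compound dosing = 3 µM single concentration | control set = DMSO and PEA EC100 | replicates = n 1 | signal = Fluo-8 fluorescence, 5 s baseline then 140 s kinetic read | measure = percent activation vs PEA EC100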
GPR7 antagonist = GPR7 receptor antagonists, primary screen, cell-based, fluorescence, single concentration; GPR7-expressing cells, fluorescence antagonist assay; inhibition, % at 4.4 µM; 1.1% of 290,000 active; in the data active = inhibition above about 16%, passing the limit was not always enough;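 note: cells stimulated with the agonist NPW; 0% = agonist with vehicle and 100% = vehicle without agonist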
Target sequence (P48145 whole entry, looked up): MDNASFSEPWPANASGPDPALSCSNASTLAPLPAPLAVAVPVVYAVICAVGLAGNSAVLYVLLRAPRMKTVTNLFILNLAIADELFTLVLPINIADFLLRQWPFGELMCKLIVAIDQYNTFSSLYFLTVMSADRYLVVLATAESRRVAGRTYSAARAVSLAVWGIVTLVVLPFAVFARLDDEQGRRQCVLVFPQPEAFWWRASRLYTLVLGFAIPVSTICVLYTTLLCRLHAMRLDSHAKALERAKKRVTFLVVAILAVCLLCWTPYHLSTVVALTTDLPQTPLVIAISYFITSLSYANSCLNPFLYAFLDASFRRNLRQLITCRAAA
nonsel antag count = nonselective antagonists in TAAR1 counter-screen cells, counter-screen for hTAAR1 antagonist project, cell-based, fluorescence, calcium; shares compounds with TAAR1 antag; 77% of 2,400 active; counterscreen cell line, antagonist mode; inhibition, % at 3 µM; AID 651780, 2012; in the data active = inhibition above about 22%;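 note: CHO-Ga16 host cells stimulated with ATP at an EC80 level; 0% = agonist EC80 plus vehicle and 100% = vehicle without agonist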
TAAR1 antag conf = human TAAR1 antagonists, retest of hits, confirmation, cell-based, fluorescence | shares compounds with TAAR1 antag | TAAR1-expressing cells, fluorescence antagonist read-out | inhibition, % at 3 µM | 40% of 2,400 active | AID 651785, 2012; in the data active = inhibition above about 49%;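 note: CHO-Ga16 host cells challenged with agonist PEA near its EC80; 0% = agonist at EC80 plus vehicle and 100% = vehicle with no agonist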
Ga16 ag counter-1 = calcium activation in Ga16-expressing cells, counter-screen for TAAR1 antagonist project, cell-based, fluorescence. agonist counterscreen. 18% of 2,400 active. shares compounds with TAAR1 antag. activation, % at 3 µM; in the data active = activation above about 12%;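 note: 0% = vehicle wells and 100% = saturating stimulus response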
TAAR1 ag counter = TAAR1 activation by candidate antagonists – cell-based, fluorescence, counter-screen for TAAR1 antagonist project; shares compounds with TAAR1 antag; 2% of 2,400 active; activation, % at 3 µM; hTAAR1 cell line, agonist mode; in the data active = activation above about 37%;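 note: CHO cells stably expressing TAAR1 with calcium dye readout; 0% = DMSO vehicle and 100% = full agonist response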
TAAR1 ag confirm = human TAAR1 agonists, retest of hits, confirmation, Fluo-8 calcium fluorescence, CHO RD-HGA16 cells; activation, % at 3 µM; AID 651783, 2012; 82% of 2,400 active; shares compounds with TAAR1 agonist; scaled: DMSO 0%, maximal phenethylamine 100%;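 active = activation above a cutoff set at the run's mean compound activation plus 3 SD, cut at about 39% in these data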
Ga16 ag counter-2 = nonselective calcium mobilization agonists, CHO-Ga16 cells, counter-screen for hTAAR1 agonist project, cell-based, fluorescence, CHO-Ga16 parental line. 50% of 2,400 active. Fluo-8 calcium fluorescence; normalized to maximal ATP response, DMSO zero. shares compounds with TAAR1 agonist. activation, % at 3 µM;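 active = activation above the run cutoff, the mean activation over all tested wells plus 3 SD, cut at about 12% in these data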;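 note: 0% = DMSO wells and 100% = maximal ATP response on the peak over basal ratio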
TAAR1 desens = TAAR1 desensitization by agonist hits, confirmation, counter-screen for TAAR1 agonist project, cell-based, fluorescence, tachyphylaxis; shares compounds with TAAR1 agonist; CHO RD-HGA16 hTAAR1, Fluo-8 calcium, beta-PEA response inhibition; inhibition, % at 3 µM; 46% of 2,400 active;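 active = inhibition above the run cutoff, the mean inhibition of all test compounds plus 3 SD, cut at about 49% in these data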;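 note: beta-PEA stimulus applied at its EC80; loss of beta-PEA calcium signal after compound pretreatment read as receptor desensitization; 0% = DMSO with beta-PEA at EC80 and 100% = DMSO alone without agonist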
Ga16 antag count = inhibition of ATP-evoked calcium response in CHO-Ga16 cells, counter-screen for TAAR1 agonist project, cell-based, fluorescence | shares compounds with TAAR1 agonist | CHO-Ga16 ATP-induced calcium, Fluo-8 fluorescence | inhibition, % at 3 µM | 39% of 2,400 active;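 active = inhibition above the plate's mean compound inhibition plus 3 SD, computed per plate, cut at about 22% in these data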;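 note: 0% = EC80 ATP with DMSO and 100% = DMSO wells without ATP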
* hit, by the source's call; · = no result shown. The list is not random: actives were taken first. Their share in the collection is about 4.5%.

SMILES	TAAR1 antag	OX1R antag-1	OX1R antag-2	CHO parental Ca	TAAR1 agonist	GPR7 antagonist	TAAR1 ag confirm	Ga16 ag counter-2	TAAR1 desens	Ga16 antag count	others
OC(c1ccc(F)cc1)c1nc(-c2cncnc2)cs1 (stereo not drawn)	-8.4	·	·	·	1.0	·	·	·	·	·
CCOC(=O)C1CCCN(C(=O)c2cc(-c3ccco3)nc3ccccc23)C1 (stereo not drawn)	-0.4	-12.9	12.2	-18.5	3.5	·	·	·	·	·
COCCn1nnnc1CN(CCc1ccccc1)Cc1cc2cc(OC)ccc2[nH]c1=O	38.9	-13.6	19.8	-3.6	82.6*	2.3	79.4*	8.5	47.8	12.7
O=C(c1ccc(CNS(=O)(=O)c2ccc(F)cc2)cc1)N1CCCCCC1	-11.1	·	·	·	3.0	·	·	·	·	·
Cc1cccc(C)c1NC(=S)NCCc1ccccn1	-15.7	-18.0	3.7	-1.0	2.9	-6.0	·	·	·	·
O=C(O)C1C2C=CC(C2)C1C(=O)NCCc1cccc(Cl)c1 (stereo not drawn)	·	-3.8	16.1	-9.4	·	-8.6	·	1.4	·	9.8
O=C(O)/C=C/C(=O)NCCc1cccc(Cl)c1	75.7*	-5.2	9.0	-7.8	69.3*	-8.2	92.9*	7.9	96.4*	6.3
CCn1c2ccccc2c2cc(NC(=O)c3coc(=O)c(Br)c3)ccc21	105.4*	-16.3	14.8	-4.1	5.5	-13.7	·	·	·	·	nonsel antag count=16.2;TAAR1 antag conf=18.2;Ga16 ag counter-1=4.8;TAAR1 ag counter=4.9
CC1=CC(C)(C)N2C(=O)C3(SCC(=O)N3c3ccc(F)cc3)c3cc(C)cc1c32 (stereo not drawn)	34.4	-10.8	7.0	11.9	54.3*	10.8	38.5*	25.1*	27.0	27.6*
CC(C)=CC(=O)NCC1CCN(C(=O)C(=O)c2cc3ccccc3o2)CC1	-3.3	·	·	·	3.5	·	·	·	·	·
CCSc1nnc(-c2cccc(S(=O)(=O)N(CC)CC)c2)n1Cc1ccccc1	59.6*	-16.9	8.8	-9.8	11.4	13.6	·	·	·	·	nonsel antag count=30.7*;TAAR1 antag conf=51.8*;Ga16 ag counter-1=8.1;TAAR1 ag counter=5.8
COc1ccc(NC(=O)N2CCCC(c3ccccc3)C2)cc1 (stereo not drawn)	26.6	·	·	·	55.3*	0.8	61.0*	0.1	32.8	12.7
CCc1sc(C(=O)Nc2cccnc2)cc1Br	22.5	-10.7	36.9	-18.8	64.9*	-12.2	48.1*	32.6*	16.0	10.9
Cc1ccc(Nc2nc(N)c3ccccc3n2)cc1C	6.5	·	·	·	67.5*	-0.3	67.0*	1.6	53.9*	2.6
Cc1ccc(/C(N)=N/OC(=O)c2ccc3ccccc3c2)cc1	-17.7	-4.5	23.6	-17.7	1.6	3.6	·	·	·	·
O=C(CN1CCN(S(=O)(=O)c2ccc3c(c2)OCCO3)CC1)Nc1cccc(F)c1	16.3	·	·	·	0.4	·	·	·	·	·
O=C(CC(NCCc1ccccc1)C(=O)O)Nc1ccc(O)cc1 (stereo not drawn)	6.5	-6.2	5.3	-0.8	50.1*	-5.6	90.6*	0.6	73.9*	6.0
C=CCN1C(=O)c2ccc(C(=O)NCCc3ccc(OC)c(OC)c3)cc2C1=O	0.2	-9.4	29.4	-9.9	2.5	-1.4	·	·	·	·
CCCCc1ccc(NC(=O)C2CCN(S(C)(=O)=O)CC2)cc1	26.5	-15.2	3.2	-6.3	57.4*	-9.1	-1.3	1.0	0.8	11.1
COc1ccccc1C(=O)NCCC(=O)Nc1ccc(S(=O)(=O)N2CCC(C)CC2)cc1	10.9	-8.4	0.8	-28.4	15.9	·	·	·	·	·
O=C(COC(=O)CN1C(=O)c2ccccc2C1=O)Nc1ccccc1	-26.3	-1.7	4.0	-3.6	48.4*	·	57.0*	0.3	7.8	3.9
CCn1cc(C(=O)NC(C)C23CC4CC(CC(C4)C2)C3)cn1 (stereo not drawn)	5.1	-20.2	-1.7	-12.5	-1.4	3.1	·	·	·	·
C[C@H](CO)N1C[C@H](C)[C@@H](CN(C)C(=O)NC2CCCCC2)Oc2c(NC(=O)Cc3ccccc3)cccc2C1=O	5.5	-4.2	13.7	-27.9	7.5	·	·	·	·	·
COc1ccc(C(=O)/C=C/c2cn(CC(O)CN3CCOCC3)c3ccccc23)cc1 (stereo not drawn)	·	-12.4	15.8	2.0	·	-5.7	·	·	·	·
O=c1c(O)c(-c2ccccc2)oc2ccccc12	-4.5	·	·	·	14.6	·	·	·	·	·
